# Measurements: ChEMBL document CHEMBL1131238, “Investigation of the N-substituent conformation governing potency and mu receptor subtype-selectivity in (+)-(3R, 4R)-dimethyl-4-(3-hydroxyphenyl)piperidine opioid antagonists” (J Med Chem, 1998)
# pKi: −log10 of the molar value.
# What was measured:
# Mu-type opioid receptor [1] = biological target: Mu-type opioid receptor (Rattus norvegicus, UniProt P33535); assay: Inhibition of [3H]DAMGO binding to Opioid receptor mu 1 of rat brain membranes; format: cell membranes, Membrane
# [2] = biological target: T1, Kappa-type opioid receptor (Cavia porcellus, UniProt P41144); assay: Inhibition of [3H]U-69593 binding to Opioid receptor kappa 1 of guinea pig membranes
# [3] = biological target: Delta-type opioid receptor (Rattus norvegicus, UniProt P33533); assay: Inhibition of [3H]-DADLE binding to Opioid receptor delta 1 of rat brain membranes; format: cell membranes, Membrane
# Mu-type opioid receptor [4] = biological target: Mu-type opioid receptor (Cavia porcellus, UniProt P97266); assay: The compound was tested for antagonist activity by selective inhibition of [35S]GTP-gamma-S, binding to Opioid receptor mu 1 in Guinea pig caudate stimulated by DAMGO[mu]; format: functional
# Outline: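 Guinea pig caudate putamen membranes (10 μg/tube) in 50 mM Tris-HCl pH 7.7, 0.1% BSA. Final: 100 mM NaCl, 5 mM MgCl2, 1 mM EDTA, 1 mM DTT, 100 μM GDP, 0.05–0.1 nM [35S]GTP-γ-S, agonist 500 nM or 10 μM, ≥10 antagonist concentrations; 4 h, filtration.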
# [5] = biological target: T1, Kappa-type opioid receptor; assay: The compound was tested for antagonist activity by selective inhibition of [35S]GTP-gamma-S, binding in Guinea pig caudate stimulated by U69,593 to Opioid receptor kappa 1; format: functional
# T1 sequence (P41144 whole entry): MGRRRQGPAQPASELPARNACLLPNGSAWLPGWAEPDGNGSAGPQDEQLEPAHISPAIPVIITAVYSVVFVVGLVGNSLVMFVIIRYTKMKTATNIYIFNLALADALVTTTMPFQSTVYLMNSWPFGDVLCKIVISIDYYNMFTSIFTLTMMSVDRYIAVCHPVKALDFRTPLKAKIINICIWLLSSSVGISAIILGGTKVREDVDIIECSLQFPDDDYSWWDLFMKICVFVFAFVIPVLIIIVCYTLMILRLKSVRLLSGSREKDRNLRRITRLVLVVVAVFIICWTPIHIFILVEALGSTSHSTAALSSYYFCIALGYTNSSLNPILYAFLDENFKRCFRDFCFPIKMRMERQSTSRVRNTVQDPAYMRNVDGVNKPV
# Chain of Mu-type opioid receptor (Cavia porcellus, UniProt P97266) (P97266 whole entry): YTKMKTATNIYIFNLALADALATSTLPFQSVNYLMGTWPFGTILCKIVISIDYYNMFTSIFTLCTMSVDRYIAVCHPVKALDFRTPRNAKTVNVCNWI
# Chain of Delta-type opioid receptor (P33533 whole entry): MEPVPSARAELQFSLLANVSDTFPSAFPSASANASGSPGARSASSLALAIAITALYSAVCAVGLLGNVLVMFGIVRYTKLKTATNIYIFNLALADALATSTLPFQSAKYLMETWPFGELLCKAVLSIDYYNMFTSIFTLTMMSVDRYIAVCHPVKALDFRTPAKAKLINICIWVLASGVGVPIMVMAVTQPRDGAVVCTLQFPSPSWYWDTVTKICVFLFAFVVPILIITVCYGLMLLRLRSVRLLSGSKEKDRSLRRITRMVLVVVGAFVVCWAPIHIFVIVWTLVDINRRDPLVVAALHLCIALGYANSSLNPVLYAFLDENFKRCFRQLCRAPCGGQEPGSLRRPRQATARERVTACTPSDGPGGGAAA
# Chain of Mu-type opioid receptor (Rattus norvegicus, UniProt P33535) (P33535 whole entry): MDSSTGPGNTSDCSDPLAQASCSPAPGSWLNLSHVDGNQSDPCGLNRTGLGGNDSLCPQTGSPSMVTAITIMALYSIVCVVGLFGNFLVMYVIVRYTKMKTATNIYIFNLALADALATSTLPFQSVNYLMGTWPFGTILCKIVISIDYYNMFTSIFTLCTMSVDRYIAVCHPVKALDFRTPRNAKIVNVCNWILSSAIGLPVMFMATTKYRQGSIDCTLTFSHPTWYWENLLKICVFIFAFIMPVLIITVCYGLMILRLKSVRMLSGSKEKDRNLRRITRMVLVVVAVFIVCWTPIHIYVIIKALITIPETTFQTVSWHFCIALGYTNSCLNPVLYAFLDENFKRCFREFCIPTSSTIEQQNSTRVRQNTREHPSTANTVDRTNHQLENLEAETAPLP
Compound,pKi (Mu-type opioid receptor [1]),pKi [2],pKi [3],pKi (Mu-type opioid receptor [4]),pKi [5]
C[C@H]1CN(C2CCCC(O)(c3ccccc3)C2)CC[C@@]1(C)c1cccc(O)c1 (stereo partly drawn),6.69,6.17,< 5.14,–,–
C[C@H]1CN(C/C=C\c2ccccc2)CC[C@@]1(C)c1cccc(O)c1,7.94,6.53,6.03,–,–
C[C@H]1CN(Cc2cc3ccccc3o2)CC[C@@]1(C)c1cccc(O)c1,7.65,< 6.16,5.84,–,–
C[C@H]1CN(C2CCCC2)CC[C@@]1(C)c1cccc(O)c1,6.35,6.70,< 5.14,–,–
C[C@H]1CN(C2CCCCC2)CC[C@@]1(C)c1cccc(O)c1,5.89,6.50,< 5.14,–,–
C[C@H]1CN(C/C=C/c2ccccc2Cl)CC[C@@]1(C)c1cccc(O)c1,8.95,7.45,6.77,10.59,9.25
Cc1ccccc1/C=C/CN1CC[C@@](C)(c2cccc(O)c2)[C@@H](C)C1,9.07,7.41,6.85,10.89,9.77
C[C@H]1CN(C2CCCC(O)C2)CC[C@@]1(C)c1cccc(O)c1 (stereo partly drawn),–,5.94,< 5.14,–,–
C[C@H]1CN(CC[C@H](O)C2CCCCC2)CC[C@@]1(C)c1cccc(O)c1,9.49,7.55,6.70,10.68,9.48
C[C@H]1CN(C/C=C/c2ccccc2)CC[C@@]1(C)c1cccc(O)c1,9.13,6.91,6.49,10.41,8.98
C[C@H]1CN(Cc2cc3ccccc3s2)CC[C@@]1(C)c1cccc(O)c1,7.67,< 6.16,5.80,–,–
C[C@H]1CN(C[C@@H]2C[C@H]2c2ccccc2)CC[C@@]1(C)c1cccc(O)c1,8.76,7.09,6.15,–,–
